Screens: PubChem, several laboratories
Scp-1 inhibitor: Scp-1 phosphatase inhibitors, primary screen, biochemical, colorimetric, uHTS; Recombinant Scp1, phosphopeptide, malachite green phosphate absorbance; inhibition, % at 20 µM; hit rate 0.88% among 340,000; AID 493091, 2011;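 active = inhibition above about 50% at 20 µM, limit read from the data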;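 note: plate controls were DMSO wells with enzyme for no effect and wells lacking enzyme for full effect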
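Incubation: 45 min enzyme reaction at room temperature / System: truncated SCP-1 phosphatase (76-261aa) / Reagent: Phospho 17-mer peptide substrate / Buffer or medium: Acidic Tris acetate buffer with magnesium and detergent / Signal: absorbance at 630 nm / Doses: one concentration, 20 µM, with 1.0% DMSO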
CASP6 VEID inh: human caspase-6 inhibitors, primary screen, biochemical, VEID-R110 fluorescence, single point, set 2 | purified caspase-6, Z-VEID-R110 cleavage fluorescence | hit rate 0.53% among 350,000 | P55212 | AID 686996, 2013 | inhibition, % at 12.5 µM;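 active = mean inhibition across replicates at least about 35%, with every replicate also reaching that limit, limit read from the data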;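 note: 0% = median of neutral control wells and 100% = no fluorescence left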
STEP inh: STEP phosphatase inhibitors, primary screen, biochemical, fluorescence intensity, uHTS; AID 588621, 2011; recombinant STEP, OMFP fluorogenic substrate; Tyrosine-protein phosphatase non-receptor type 5 (Homo sapiens), P54829; inhibition, % at 20 µM; hit rate 0.25% among 360,000;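 active = inhibition at 20 µM, scaled per plate between control wells, above about 37%, limit read from the data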;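 note: 0% = DMSO with enzyme and substrate and 100% = substrate only without enzyme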
Target sequence (P54829 whole entry, looked up): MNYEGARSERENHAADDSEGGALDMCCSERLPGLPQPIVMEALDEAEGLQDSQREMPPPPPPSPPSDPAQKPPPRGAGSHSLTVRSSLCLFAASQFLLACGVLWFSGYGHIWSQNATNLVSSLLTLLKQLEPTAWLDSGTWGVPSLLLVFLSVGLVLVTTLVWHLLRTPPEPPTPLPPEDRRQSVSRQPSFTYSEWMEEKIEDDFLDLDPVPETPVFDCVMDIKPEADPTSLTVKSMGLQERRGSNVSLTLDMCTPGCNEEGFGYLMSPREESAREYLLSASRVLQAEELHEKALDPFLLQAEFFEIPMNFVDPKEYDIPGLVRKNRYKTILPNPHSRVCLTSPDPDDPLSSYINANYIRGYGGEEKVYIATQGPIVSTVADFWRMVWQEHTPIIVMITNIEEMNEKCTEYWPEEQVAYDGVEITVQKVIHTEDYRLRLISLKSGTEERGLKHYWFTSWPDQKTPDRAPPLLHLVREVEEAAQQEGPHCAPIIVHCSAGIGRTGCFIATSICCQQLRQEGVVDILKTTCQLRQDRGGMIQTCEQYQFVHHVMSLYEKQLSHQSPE
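medium = Bis-Tris buffer pH 6.0, 2.5 mM DTT, 0.005% Tween 20 | test system = STEP (striatal-enriched tyrosine phosphatase) enzyme, cell-free | measure = normalized % inhibition | compound dosing = 20 µM, 1% DMSO | also added = 25 µM OMFP | schedule = reaction 20 min, ambient temperature | measured by = fluorescence read at 480 nm ex / 540 nm em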
SUMO1-SIM PPI: modulators of SUMO1 protein-protein interactions, primary screen, biochemical, uHTS | Small ubiquitin-related modifier 1 (Homo sapiens), P63165 | SUMO1 binding to a labelled peptide, TR-FRET, 1 h | inhibition, % at 20 µM | hit rate 0.33% among 360,000; in the data active = inhibition above about 37%
DNMT1 inh: human DNMT1 methyltransferase inhibitors, primary screen, biochemical, molecular beacon, fluorescence, HinP1I cleavage, uHTS. hit rate 0.83% among 360,000. inhibition (reported as % activation of signal), % at 10 µM. DNA (cytosine-5)-methyltransferase 1 (Homo sapiens), P26358. AID 588458, 2011; in the data active = inhibition above about 50%
LMPTP inh: LMPTP phosphatase inhibitors, primary screen, biochemical, fluorescence intensity, uHTS; Low molecular weight phosphotyrosine protein phosphatase (Homo sapiens), P24666; recombinant LMPTP-A, OMFP fluorogenic substrate; inhibition, % at 20 µM; hit rate 0.22% among 360,000; AID 651560, 2012;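 active = compounds that cut the enzyme signal by at least half of the control window in the single-dose screen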;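 note: plate controls were DMSO wells with enzyme plus substrate for no effect and substrate without enzyme for full effect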
Target sequence (P24666 whole entry, looked up): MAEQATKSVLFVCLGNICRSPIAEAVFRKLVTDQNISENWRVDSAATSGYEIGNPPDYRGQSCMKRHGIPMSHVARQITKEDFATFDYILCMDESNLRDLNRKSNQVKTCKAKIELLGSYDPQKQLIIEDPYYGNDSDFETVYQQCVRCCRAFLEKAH
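Test system – LMPTP-A enzyme · Amount – LMPTP-A at 0.625 nM final in the reaction · Buffer or medium – Bis-Tris pH 6.0, DTT, detergent · Reagent – OMFP 400 µM · Doses – single 20 µM dose · Schedule – reaction 50 min, room temperature, dark · Detection – fluorescence intensity of OMFP turnover product · Evaluation – percent inhibition versus substrate-only and uninhibited controls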
Scp-1 conf: Scp-1 phosphatase inhibitors, retest, confirmation, biochemical, colorimetric, single concentration. inhibition, % at 20 µM. recombinant SCP-1 catalytic domain, phosphate release, malachite green absorbance. shares compounds with Scp-1 inhibitor. hit rate 61% among 2,500;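 note: plate controls were DMSO with enzyme for no effect and buffer wells lacking enzyme for full effect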
Scp-1 MG ctr: colorimetric readout interference by compounds, confirmation, artefact control for Scp-1 inhibitor project, biochemical, single concentration; 2,500 tested, under 10 active; Colorimetric interference counterscreen, malachite green absorbance 630 nm; AID 540313, 2011; shares compounds with Scp-1 inhibitor; apparent inhibition (interference), % at 20 µM;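 note: compounds added after enzyme reaction finished so only phosphate colour detection is probed; plate controls were DMSO wells with completed Scp-1 reaction for no effect and substrate wells lacking enzyme for full effect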
Scp-1 Tm shift: Scp-1 binding by thermal shift, confirmation, orthogonal assay for Scp-1 inhibitor project, biophysical, differential scanning fluorimetry; shares compounds with Scp-1 inhibitor; Recombinant SCP1, Sypro Orange thermal shift Tm; thermal shift relative to vanadate control, % at 40 µM; hit rate 25% among 1,500; AID 540329, 2011;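 active = substances whose mean melting-temperature shift, as a percentage of the reference inhibitor's shift, reaches about 5.3%, limit read from the data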;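 note: 0% = Tm of DMSO wells and 100% = Tm with sodium orthovanadate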
The depositor's hits bear a star; x = no result given. A selection: hits, their analogues and other compounds. The true share with any hit is near 1.7%.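 Rule for the calls, unless noted: active = inhibition of at least 30% at 20 µM; inactive = the rest.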

SMILES	Scp-1 inhibitor	CASP6 VEID inh	STEP inh	SUMO1-SIM PPI	DNMT1 inh	LMPTP inh	Scp-1 conf	Scp-1 MG ctr	Scp-1 Tm shift
NCCN1CCN(CC(=O)N2c3ccccc3C(=O)Nc3cccnc32)CC1	-9	-25	0	-2	4	-6	x	x	x
CCOc1cc(/C=N/N=C2/NC(=O)C(CC(=O)O)S2)ccc1OCc1ccccc1Cl (stereo not given)	75*	x	8	-3	1	1	64*	-17	-17
c1ccc(CCn2nnnc2C(c2cccs2)N2CCN(Cc3ccc4c(c3)OCO4)CC2)cc1 (stereo not given)	67*	x	-1	-5	-4	1	23	6	x
Cc1nc2cc(NC(=O)C3COc4ccccc4O3)ccc2s1 (stereo not given)	3	2	-3	-3	-6	-1	x	x	x
COc1ccc(Cl)cc1S(=O)(=O)NCc1cccnc1	60*	x	1	5	0	0	-17	-14	x
O=C(N/N=C/C(Cl)=C/c1ccccc1)c1ccc2c(c1)OCO2	101*	1	38	2	8	56*	53*	-18	-15
O=C(c1nc2ccc(Cl)cn2c1CN1CCCC1)N1CCc2ccccc2C1	52*	x	-1	8	14	8	36*	-3	5
CCOC(=O)c1[nH]c(C)c(C(=O)NCc2ccco2)c1C	64*	3	5	1	3	0	-8	-16	x
O=C(NC[C@@H]1CC[C@@H]2[C@@H](CN2S(=O)(=O)c2ccccc2[N+](=O)[O-])O1)c1cnccn1	x	2	x	x	x	x	x	x	x
CC(=O)N(C)C[C@@H]1Oc2cc(C#Cc3ccccc3F)ccc2S(=O)(=O)N([C@@H](C)CO)C[C@H]1C	x	2	x	x	x	x	x	x	x
Cc1ccc(NC(=O)COC(=O)C2CCC(=O)N2)c(S(=O)(=O)N2CCOCC2)c1 (stereo not given)	3	x	-1	-1	9	-1	-1	-5	x
CC1(C)C(=O)Nc2ccccc2N1C(=O)COc1ccccc1C#N	50*	3	3	3	23	5	59*	-12	3
CCc1nnc(NC(=O)CCC(=O)N2CCN(C3c4ccccc4-c4ccccc43)CC2)s1	72*	0	1	-5	-2	0	-21	-12	x
CN(CC1CCCO1)S(=O)(=O)c1ccc(C(=O)Nc2ccc3c(c2)OCO3)cc1 (stereo not given)	-15	1	2	3	-3	0	x	x	x
Cc1nc2cc(C(=O)NCCN3CCOCC3)ccc2n1-c1ccc(F)cc1F	-2	x	-1	-2	-1	0	x	x	x
COc1ccc2cc3cc(C(=O)NCc4ccco4)oc3nc2c1	61*	x	3	-6	5	0	56*	-13	-13
Cc1ccc(NC(=O)CN2C(=O)S/C(=C\c3cc(C)n(-c4ccc(C(=O)O)cc4)c3C)C2=O)cc1	-9	8	4	-6	-10	3	x	x	x
Cc1ccc(NC(=O)C2CCCN2S(=O)(=O)c2ccc3c(c2)n(C)c(=O)c(=O)n3C)c(C)c1 (stereo not given)	-12	3	-2	4	0	0	-10	-11	x
COc1ccc(C)cc1S(=O)(=O)N1CC(C)OC(C)C1 (stereo not given)	1	-1	-3	-1	0	0	x	x	x
O=C(O)c1ccc([N+](=O)[O-])c(CS(=O)(=O)c2ccc(Cl)cc2)c1	66*	-2	-1	0	-1	-1	4	-15	x
CCOc1ccc(S(=O)(=O)NCc2cccnc2)cc1	-9	-2	0	-2	3	-1	x	x	x
O=C(CN1C(=O)/C(=C2/SC(=S)N(CCS(=O)(=O)O)C2=O)c2ccccc21)Nc1cccc(C(F)(F)F)c1	84*	1	5	14	21	5	85*	-15	885*
Cc1noc(C)c1NC(=O)N(C)C[C@H]1Oc2ccc(NS(=O)(=O)c3cn(C)cn3)cc2C(=O)N([C@H](C)CO)C[C@@H]1C	64*	-2	0	2	6	-1	3	-9	x
CCC1=Nc2cc(C(=O)NCCCOC(C)C)ccc2Sc2ccccc21	63*	x	1	-8	-7	-1	-23	-15	x
Cc1cc(C(=O)Nc2ccccc2C(=O)O)ccc1NC(=O)COc1ccccc1Cl	80*	-11	22	19	1	11	52*	1	6.7*
SMILES	Scp-1 inhibitor	CASP6 VEID inh	STEP inh	SUMO1-SIM PPI	DNMT1 inh	LMPTP inh	Scp-1 conf	Scp-1 MG ctr	Scp-1 Tm shift
Cc1cc(C)c(NC(=O)COc2nc3ccccc3nc2C)c(C)c1	58*	-1	0	-1	0	-2	-18	-13	x
O=c1[nH]c2ccccc2c2ccccc12	-4	x	-1	2	5	0	x	x	x
COc1ccc(-n2sc3ccccc3c2=O)cc1	x	2	-2	2	-2	-2	x	x	x
Cc1c(/C(O)=C2/C(=O)C(=O)N(CCN3CCOCC3)C2c2cccs2)cnn1-c1ccccc1 (stereo not given)	48	x	4	-8	3	-3	-28	-20	x
COc1ccccc1NS(=O)(=O)c1ccc2[nH]c(=S)oc2c1	59*	1	-5	12	7	1	-7	-12	x
CC(=O)c1cccc(NC(=O)Cn2nc(-c3ccc(Cl)cc3)ccc2=O)c1	51*	0	-2	-1	0	0	-16	-18	x
CON=C(C(=O)NC1C(=O)N2C(C(=O)O)=C(CSc3nc(=O)c(=O)[nH]n3C)CSC12)c1csc(N)n1 (stereo not given)	65*	10	11	33	47	1	52*	-11	3
